According to article PMC5175369 (Nucleic Acids Research, 2016):
Where “and” joins values, the source holds several entries; their conditions need not be identical. Equal entries are not always repeated. Marks after values point to notes of the source that are not given here.

Experiments:
[1] = tested on: S. pombe Dcp1/2 complex; assay: Decapping assay of short capped transcripts with SpDcp1/2; type: biochemical, Schizosaccharomyces pombe; conditions: 34 nt RNA capped with the analog, SpDcp1/2 complex, 30°C
How it was run: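 Short 34-nt capped RNAs were transcribed with […] from EcoRI-linearized pSP-luc+. NTPs were 0.1 mM final and cap dinucleotide 0.5 mM final, for 45 min at 37°C, then DNase-treated and column-purified. 20 ng RNA was digested with 50 or 200 nM S. pombe Dcp1/2 in 10 mM Hepes pH 7.5, 100 mM KOAc, 2 mM Mg(OAc)2, 2 mM DTT at 30°C. No-enzyme controls were run. Products were separated on 15% PAGE/7 M urea with SYBR Gold. Decapping % is upper-band loss over upper plus lower bands, mean ± SD of two experiments.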

[2] = tested on: rabbit reticulocyte lysates (RRLs); assay: Translation efficiency of capped luciferase mRNA in RRL; type: biochemical; conditions: for relative cap-dependent translation efficiency: ApppG-capped mRNA translation subtracted before normalization to m^7GpppG; for relative translation efficiency: luciferase mRNA capped with the analog, normalized to m^7GpppG-capped mRNA
How it was run: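 Capped, polyadenylated luciferase mRNAs were made with SP6 polymerase from a PCR template, then DNase-treated and purified. Flexi RRL (40% lysate, 0.01 mM amino acids, 1 mM Mg acetate, 190 mM K acetate) was preincubated 60 min at 30°C, then translated 60 min at 30°C with four mRNA concentrations. Luminescence versus mRNA was linearly fitted and normalized to m7GpppG-capped mRNA, optionally after subtracting ApppG-capped mRNA. Means are from 2–3 repeats of each of two mRNA syntheses.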

[3] = tested on: mouse eIF4E; conditions: 20°C, cited from earlier work; for ΔG°: Gibbs free energy of binding; for KAS (cap–eIF4E): equilibrium association constant, mouse eIF4E
[4] = tested on: mammalian cells; conditions: mRNA capped with the analog; cited from earlier work

Row | relative cap-dependent translation efficiency [2] | relative translation efficiency [2] | Molecule | Decapping % 5 min [1] [%] | Decapping % 15 min [1] [%] | Decapping % 30 min [1] [%] | ΔG° [3] | KAS (cap–eIF4E) [3] | mRNA half-life [4] [h]
1 | 2.80 ± 0.83 | 2.51 ± 0.59 | COC1C(O)[C@@H](COP(=O)(O)OP(=O)([S-])OP(=O)(O)OP(=O)(O)OC[C@H]2O[C@@H](n3cnc4c(=O)[nH]c(N)nc43)C(O)C2O)O[C@H]1n1c[n+](C)c2c(O)nc(N)nc21 (mixture of isomers) [m2^7,2′-OGppSppG D1D2, m2^7,2′-OGppSppG] | 57.9 ± 14.6 | 65.6 ± 18.0 | 71.6 ± 17.2 | −11.33 ± 0.02^c kcal·mol^−1 | 282 ± 12^c μM^−1 | 
2 | 2.27 ± 0.10 | 2.07 ± 0.18 | CO[C@@H]1[C@H](O)[C@@H](COP(=O)([O-])OP(O)(=S)OP(=O)(O)OC[C@H]2O[C@@H](n3cnc4c(=O)[nH]c(N)nc43)[C@H](O)[C@@H]2O)O[C@H]1[n+]1cn(C)c2c(=O)[nH]c(N)nc21 (single isomer, unassigned) [m2^7,2′-OGppSpG D1, m2^7,2′-OGppSpG] | 47.5 ± 9.0 | 56.1 ± 11.5 | 60.9 ± 12.1 | −10.23 ± 0.02^a kcal·mol^−1 | 43.1 ± 1.4 μM^−1 and 43.1 ± 1.4^a μM^−1 | 3.08 ± 0.333
3 | 2.83 ± 0.26 | 2.54 ± 0.66 | CO[C@@H]1[C@H](O)[C@@H](COP(=O)([O-])OP(O)(=S)OP(=O)(O)OC[C@H]2O[C@@H](n3cnc4c(=O)[nH]c(N)nc43)[C@H](O)[C@@H]2O)O[C@H]1[n+]1cn(C)c2c(=O)[nH]c(N)nc21 (single isomer, unassigned) [m2^7,2′-OGppSpG D2, m2^7,2′-OGppSpG] | 47.3 ± 10.6 | 51.4 ± 15.6 | 57.4 ± 10.7 | −9.77 ± 0.07^a kcal·mol^−1 | 19.3 ± 2.2^a μM^−1 | 4.28 ± 0.067
4 | 0.00 | 0.16 ± 0.04 | Nc1nc2c(ncn2[C@@H]2O[C@H](COP(=O)(O)OP(=O)(O)OP(=O)(O)OC[C@H]3O[C@@H](n4cnc5c(N)ncnc54)[C@H](O)[C@@H]3O)[C@@H](O)[C@H]2O)c(=O)[nH]1 [ApppG] |  |  |  |  |  | 
5 | 1.96 ± 0.43 | 1.81 ± 0.32 | CO[C@@H]1[C@H](O)[C@@H](COP(=O)(O)OP(=O)([O-])OP(=O)(O)OC[C@H]2O[C@@H](n3cnc4c(=O)[nH]c(N)nc43)[C@H](O)[C@@H]2O)O[C@H]1n1c[n+](C)c2c(O)nc(N)nc21 [m2^7,2′-OGpppG] | 68.9 ± 0.4 | 78.6 ± 2.4 | 79.7 ± 7.5 | −9.42 ± 0.02^b kcal·mol^−1 |  | 2.58 ± 0.15
6 | 1.94 ± 0.56 | 1.79 ± 0.43 | CO[C@@H]1[C@H](O)[C@@H](COP(=O)(O)OP(=O)([O-])OP(=O)(O)OP(=O)(O)OC[C@H]2O[C@@H](n3cnc4c(=O)[nH]c(N)nc43)[C@H](O)[C@@H]2O)O[C@H]1n1c[n+](C)c2c(O)nc(N)nc21 [m2^7,2′-OGppppG] | 73.4 ± 7.6 | 78.4 ± 9.4 | 82.9 ± 11.3 | −10.73 ± 0.04^b kcal·mol^−1 | 99.8 ± 6.0^b μM^−1 | 
7 | 1.99 ± 0.81 | 1.83 ± 0.64 | CO[C@H]1[C@@H](O)[C@H]([n+]2cn(C)c3c(=O)[nH]c(N)nc32)O[C@@H]1COP(=O)([O-])OP(=O)(O)OP(=O)(O)OC[C@H]1O[C@@H](n2cnc3c(=O)[nH]c(N)nc32)[C@H](O)[C@@H]1O [m2^7,3′-OGpppG] |  |  |  | −9.40 ± 0.02^a kcal·mol^−1 | 10.2 ± 0.3^a μM^−1 | 
8 |  |  | C[n+]1cn(C2OC(COP(=O)(O)OP(=O)(O)OP(=O)(O)OP(=O)(O)OP(=O)(O)OCC3OC(n4cnc5c(=O)[nH]c(N)nc54)C(O)C3O)C(O)C2O)c2nc(N)[nH]c(=O)c21 (stereo not drawn) [m^7Gp5G] |  |  |  | −11.71 ± 0.06^b kcal·mol^−1 | 543 ± 55^b μM^−1 | 
9 | 1 | 1 | Cn1c[n+]([C@@H]2O[C@H](COP(=O)(O)OP(=O)([O-])OP(=O)(O)OC[C@H]3O[C@@H](n4cnc5c(=O)[nH]c(N)nc54)[C@H](O)[C@@H]3O)[C@@H](O)[C@H]2O)c2nc(N)[nH]c(=O)c21 [m^7GpppG] |  |  |  | −9.35 ± 0.03^a kcal·mol^−1 | 9.4 ± 0.4 μM^−1 and 9.4 ± 0.4^a μM^−1 | 
10 |  |  | m2^7,2′-OGpppSpG [m2^7,2′-OGpppSpG D1D2] | 72.7 ± 1.9 | 78.3 ± 1.0 | 79.5 ± 3.5 | −10.99 ± 0.01^c kcal·mol^−1 | 158 ± 2^c μM^−1 | 
